Assays:
[1] = system: Leishmania donovani; assay: Antileishmanial activity against Leishmania donovani MHOM/ET/67/L82 amastigotes infected in syrian golden hamster spleen after 72 hrs; format: functional, organism-based
How it was run: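 Hamster-maintained spleen amastigotes were grown axenically at 37 °C, 5% CO2 in Cunningham SM medium, pH 5.4, with 10% FBS. 10^5 amastigotes per well were exposed to serial drug dilutions for 72 h. Alamar blue (resazurin) was added for 2 h more, and fluorescence read at ex 536/em 588 nm. IC50 was taken from the sigmoidal inhibition curve versus control.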

[2] = system: L6; assay: Cytotoxicity against rat L6 cells after 72 hrs by Alamar blue assay; format: cell-based
How it was run: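 L-6 myoblasts were grown in RPMI 1640 with L-glutamine and 10% FBS at 37 °C, 5% CO2, seeded at 4×10^4 cells/well. After 24 h they were given serial drug dilutions for 72 h. Alamar blue was added for 2 h, and fluorescence read at ex 536/em 588 nm to give IC50.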

[3] = Selectivity ratio of IC50 for rat L6 cells to IC50 for Leishmania donovani MHOM/ET/67/L82; format: ADME, cell-based; conditions: for selectivity ratio: L6 cells, read-out: Ratio IC50; for Ratio IC50: l6
How it was run: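 Ratio of the L-6 cytotoxicity IC50 to the IC50 against axenic L. donovani amastigotes.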

[4] = system: Leishmania donovani; assay: Antileishmanial activity against Leishmania donovani MHOM/ET/67/L82 infected in NMRI mouse macrophage assessed as reduction in parasite burden after 4 days by Giemsa staining; conditions: MHOM/ET/67/L82, 4 days
[5] = system: Leishmania donovani; assay: Antileishmanial activity against Leishmania donovani MHOM/ET/67/HU3 infected in BALB/c mouse at 15 mg/kg, sc for 5 days from day 7 postinfection measured after 14 days by Giemsa staining; format: functional, organism-based; parameters: dose 15 mg/kg
How it was run: (§1)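 Female SPF BALB/c mice (6-8 weeks, ~20 g) infected iv via tail vein on day 0 with 1.5×10^7 hamster-spleen-derived amastigotes. Groups of five mice were treated once daily starting day 7. On day 14 the livers were weighed and Giemsa-stained smears prepared. Amastigotes were counted per 500 liver cells and expressed as amastigotes per liver cell × mg liver. % inhibition was calculated versus untreated mice.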

[6] = system: Leishmania donovani; assay: Antileishmanial activity against Leishmania donovani MHOM/ET/67/HU3 infected in BALB/c mouse at 0.5 mg/kg, iv for 3 days from day 7 postinfection measured after 14 days by Giemsa staining; format: functional; how it was run: as §1
[7] = system: Leishmania donovani; assay: Antileishmanial activity against Leishmania donovani MHOM/ET/67/HU3 infected in BALB/c mouse at 1.5 mg/kg, iv for 3 days from day 7 postinfection measured after 14 days by Giemsa staining; format: functional; how it was run: as §1
[8] = system: Leishmania donovani; assay: Antileishmanial activity against Leishmania donovani MHOM/ET/67/HU3 infected in BALB/c mouse at 12.5 mg/kg, iv for 5 days from day 7 postinfection measured after 14 days by Giemsa staining; format: functional; how it was run: as §1
[9] = system: Leishmania donovani; assay: Antileishmanial activity against Leishmania donovani MHOM/ET/67/HU3 infected in BALB/c mouse at 4.1 mg/kg, iv for 5 days from day 7 postinfection measured after 14 days by Giemsa staining; format: functional; how it was run: as §1
[10] = system: Leishmania donovani; assay: Antileishmanial activity against Leishmania donovani MHOM/ET/67/HU3 infected in BALB/c mouse at 0.2 mg/kg, iv for 5 days from day 7 postinfection measured after 14 days by Giemsa staining; format: functional; how it was run: as §1
[11] = system: Leishmania donovani; assay: Antileishmanial activity against Leishmania donovani MHOM/ET/67/HU3 infected in BALB/c mouse at 50 mg/kg, ip for 5 days from day 7 postinfection measured after 14 days by Giemsa staining; format: functional; conditions: MHOM/ET/67/HU3, ip, route intraperitoneal; how it was run: as §1
[12] = system: Leishmania donovani; assay: Antileishmanial activity against Leishmania donovani MHOM/ET/67/HU3 infected in BALB/c mouse at 1.3 mg/kg, iv for 5 days from day 7 postinfection measured after 14 days by Giemsa staining; format: functional; how it was run: as §1
[13] = system: Leishmania donovani; assay: Antileishmanial activity against Leishmania donovani MHOM/ET/67/HU3 infected in BALB/c mouse at 2 mg/kg, iv for 5 days from day 7 postinfection measured after 14 days by Giemsa staining; format: functional; how it was run: as §1
[14] = system: Leishmania donovani; assay: Antileishmanial activity against Leishmania donovani MHOM/ET/67/HU3 infected in BALB/c mouse at 50 mg/kg, po for 5 days from day 7 postinfection measured after 14 days by Giemsa staining; format: functional; how it was run: as §1
[15] = Leishmania donovani, MHOM/ET/67/L82, Spleen, 72 h

`CCCN1C=CC=c2o/c(=C/C=c3\s/c(=C\c4sc5ccccc5[n+]4C)n(CC)c3=O)nc21` showed an IC50 [1, 15] of 690 nM, an IC50 ([2]; Rattus norvegicus, L6, 72 h) of 1440 nM and a selectivity ratio [3] of 2.
In the case of `CCN1C(=O)/C(=C/C=C2\Sc3ccccc3N2C)S/C1=N\c1sc2ccccc2[n+]1C`, the IC50 [1, 15] is reported as 52 nM, the IC50 [4] is reported as 4690 nM and the IC50 ([2]; Rattus norvegicus, L6, 72 h) is reported as 156000 nM. For the same molecule, the selectivity ratio [3] was 2990.
In the case of `CCn1c(=O)/c(=C/N=c2n(C)c3ccccc3n2C)s/c1=C\c1sc2ccc(F)cc2[n+]1C`, the IC50 [1, 15] is reported as 129 nM, the IC50 ([2]; Rattus norvegicus, L6, 72 h) is reported as 80900 nM and the selectivity ratio [3] is reported as 627.
In the case of `CN1/C(=C/C=c2\s/c(=C\c3sc4ccc(F)cc4[n+]3C)n(CCO)c2=O)Sc2ccccc21`, the IC50 [1, 15] is reported as 11600 nM, the IC50 ([2]; Rattus norvegicus, L6, 72 h) is reported as > 169000 nM and the selectivity ratio [3] is reported as > 15.
For `CCCCN1C=CC=c2o/c(=C/C=c3\s/c(=C\c4sc5ccccc5[n+]4CC)n(CCC)c3=O)nc21`, the IC50 [1, 15] was 21 nM, the IC50 ([2]; Rattus norvegicus, L6, 72 h) was 2070 nM and the selectivity ratio [3] was 99.
Molecule “D-gluconic acid, 2,4:2',4'-O-[oxybis-oxidostibylidyne]bis-, trisodium salt, nonahydrate” has an inhibition [5] of 62%.
`CCn1c(=O)/c(=C/C=c2\nc3c(o2)=CC=CN3C)s/c1=C\c1sc2ccccc2[n+]1C` showed an IC50 [1, 15] of 677 nM, an IC50 ([2]; Rattus norvegicus, L6, 72 h) of 27200 nM and a selectivity ratio [3] of 40.
With `CCn1c(=O)/c(=C/C=C2\Sc3ccccc3N2C)s/c1=C\c1sc2ccc(F)cc2[n+]1C.O=C([O-])/C=C\C(=O)O` the IC50 [1] was 25 nM, the IC50 ([2]; l6) was 71700 nM and the “Ratio IC50” value [3] was 2870.
`C[C@@H]1[C@H](O)[C@@H](C)/C=C/C=C/C=C/C=C/C=C/C=C/C=C/[C@H](O[C@@H]2O[C@H](C)[C@@H](O)[C@H](N)[C@@H]2O)C[C@@H]2O[C@](O)(C[C@@H](O)C[C@@H](O)[C@H](O)CC[C@@H](O)C[C@@H](O)CC(=O)O[C@H]1C)C[C@H](O)[C@H]2C(=O)O` [AMPHOTERICIN B] showed an inhibition in vivo at 0.5 mg/kg [6] of 78.6% and an inhibition in vivo at 1.5 mg/kg [7] of 95.5%.
In the case of `CCn1c(=O)/c(=C/N=c2\ccccn2C)s/c1=C\c1sc2ccc(F)cc2[n+]1C`, the IC50 [1, 15] is reported as 2020 nM, the IC50 ([2]; Rattus norvegicus, L6, 72 h) is reported as 31700 nM and the selectivity ratio [3] is reported as 16.
With `CCn1c(=O)/c(=C/N=c2\sc(C)cn2C)s/c1=C\c1sc2ccc(F)cc2[n+]1C` the IC50 [1, 15] was 118 nM, the IC50 ([2]; Rattus norvegicus, L6, 72 h) was 10400 nM and the selectivity ratio [3] was 88.
Work on `CCn1c(=O)/c(=C/C=C2\Sc3ccccc3N2C)s/c1=C\c1sc2ccccc2[n+]1C` yielded an IC50 [1, 15] of 106 nM, an IC50 ([2]; Rattus norvegicus, L6, 72 h) of 7980 nM and a selectivity ratio [3] of 75.
`CCn1c(=O)/c(=C/C=C2\Sc3ccccc3N2C)s/c1=C\c1sc2ccc(F)cc2[n+]1C.[Cl-]` gave an inhibition in vivo at 12.5 mg/kg [8] of 95.4%, an inhibition in vivo at 4.1 mg/kg [9] of 97.2% and an IC50 [1] of 11 nM. The inhibition in vivo at 0.2 mg/kg [10] was 16.1%, the IC50 [4] was 353 nM and the IC50 ([2]; l6) was > 174000 nM. For the same molecule, the inhibition in vivo at 50 mg/kg [11] was 31.4%, the inhibition in vivo at 1.3 mg/kg [12] was 94.9% and the “Ratio IC50” value [3] was > 15000.
Work on `CCCCCCCCCCCCCCCCOP(=O)([O-])OCC[N+](C)(C)C` [MILTEFOSINE] yielded an IC50 [1, 15] of 430 nM and an IC50 [4] of 811 nM.
In the case of `CCn1c(=O)/c(=C/C=C2\Sc3ccccc3N2C)s/c1=C\c1sc2ccc(F)cc2[n+]1C.CS(=O)(=O)[O-]`, the IC50 [1] is reported as 20 nM, the IC50 ([2]; l6) is reported as 84500 nM and the inhibition in vivo at 2 mg/kg [13] is reported as 46.4%. The “Ratio IC50” value [3] was 4225 and the inhibition in vivo at 50 mg/kg [14] was 28%.
Work on `CCn1c(=O)/c(=C/C=c2\nc3c(o2)=CC=CN3C)s/c1=C\c1sc2ccc(F)cc2[n+]1C` yielded an IC50 [1, 15] of 1040 nM, an IC50 ([2]; Rattus norvegicus, L6, 72 h) of 28500 nM and a selectivity ratio [3] of 27.
`CCN1C(=O)/C(=C/C=C2\Sc3ccccc3N2C)S/C1=N\c1sc2ccc(Cl)cc2[n+]1C` showed an IC50 [1, 15] of 28 nM, an IC50 [4] of 80 nM and an IC50 ([2]; Rattus norvegicus, L6, 72 h) of 21200 nM. For the same molecule, the inhibition in vivo at 50 mg/kg [11] was 18.2% and the selectivity ratio [3] was 757.
`CCn1c(=O)/c(=C2\Sc3ccccc3N2C)s/c1=C\c1cccc[n+]1CC` showed an IC50 [1, 15] of 255 nM, an IC50 ([2]; Rattus norvegicus, L6, 72 h) of 115000 nM and a selectivity ratio [3] of 450.
In the case of `CCn1c(=O)/c(=C/N=c2\scc(C)n2C)s/c1=C\c1sc2ccc(F)cc2[n+]1C`, the IC50 [1, 15] is reported as 182 nM, the IC50 ([2]; Rattus norvegicus, L6, 72 h) is reported as 16500 nM and the selectivity ratio [3] is reported as 91.

From ChEMBL document CHEMBL1156742, “Fluorinated rhodacyanine (SJL-01) possessing high efficacy for visceral leishmaniasis (VL)” (J Med Chem, 2010)
